14-3-3 Bad PPI – disrupts binding of bovine 14-3-3 zeta to phospho-Bad peptide. inhibition, % at 21.7 µM. 220,000 tested, 0.71% active. P63103. TR-FRET 14-3-3zeta/Dy647-pBad peptide displacement, 1 h;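 active means inhibition above about 70%, limit read from the data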;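 further: 0% = full 14-3-3 plus peptide FRET controls and 100% = background without 14-3-3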
p97 ATPase inh – inhibitors of human p97 ATPase | P55072 | recombinant p97 ATPase, Kinase-Glo ATP luminescence, 3 h | inhibition, % at 8 µM | 220,000 tested, 0.42% active; in the data active means inhibition above about 15%;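 further: 0% = DMSO vehicle and 100% = wells lacking enzyme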
eIF4E 4G PPI – eIF4E/eIF4G interaction inhibition in translation initiation; TR-FRET eIF4E-eIF4GI(517-606) binding, 2 h; inhibition, % at 21.7 µM; 220,000 tested, 0.37% active; AID 782;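 active means inhibition above about 30%, limit read from the data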;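 further: 0% = full FRET control wells and 100% = background wells lacking eIF4GI fragment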
PERK inhibitor – inhibitors of human PERK kinase; Q9NZJ5; CHO PERK-DD fusion, SEAP luminescence translation reporter; inhibition, % at 5.6 µM; 220,000 tested, 0.17% active; AID 1416;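 active means inhibition above the mean inhibition of all tested compounds plus 3 SD, set separately per screening campaign, cut at about 2.9% in these data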;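 further: PERK kinase domain activated by AP20187 dimerizer at 100 nM; 0% = DMSO with dimerizer and 100% = rapamycin at 8.4 µM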
Hck Nef HTS – human Hck-Nef kinase inhibition; P08631; Recombinant Hck-YEEI plus Nef, Z-Lyte FRET kinase assay; inhibition, % at 20 µM; 220,000 tested, 0.68% active;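 active means Hck-Nef kinase inhibition above about 50%, limit read from the data; inactive means inhibition below that limit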;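 further: 0% = DMSO with Hck plus Nef and 100% = Hck alone without Nef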
Biofilm kill mix – mixtures killing C. albicans biofilm; C. albicans biofilm persisters + clotrimazole, fluorescence viability; primary screen in compound mixtures of four per well; inhibition, % at 7.6 µM; 120,000 tested, 0.02% active;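 active means inhibition above 30.3% in the primary screen of four-compound pools, then above 30% when the compound was retested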;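 further: compounds exposed to preformed 24 h biofilms for 48 h; 0% = untreated biofilm control and 100% = clotrimazole plus chlorhexidine kill blank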
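System: C. albicans CAF4-2 wild-type biofilms; Medium: RPMI/MOPS medium, pH 7.0; Reagent: Clotrimazole, 50 µg/mL; Times: biofilm formation 24 h, compound exposure 48 h, 37 °C; Detection: 2-h Alamar Blue fluorescence, 535/590 nm excitation/emission; Evaluation: percent inhibition of biofilm viability.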
Active calls of the source: *; / = not tested or not shown; [ ] = dose if it differs, or a comment. Hits are enriched below; roughly 2.2% of the tested compounds scored in any of these assays.

SMILES	14-3-3 Bad PPI	p97 ATPase inh	eIF4E 4G PPI	PERK inhibitor	Hck Nef HTS	Biofilm kill mix
Cc1c(Br)c([N+](=O)[O-])nn1CC(=O)Nc1ccc(Cc2ccncc2)cc1	3.3	0.4	0.7	-0.9	-3.1	15.2
COc1cc(CNc2ccccc2SC)ccc1O	76.9*	0.7	-7.6	0.4	2.1	/
CCOC(=O)c1c(C)noc1-c1ccc(Br)o1	-10.8	-2.0	-0.4	4.6*	2.9	26.9
S=c1[nH]c(-c2ccccc2)cn1/N=C/c1cccnc1	-1.4	3.3	96.1*	-0.5	9.9	26.1
O=C(/C=C/Nc1ccc(Cc2ccc(N/C=C/C(=O)C(F)(F)F)cc2)cc1)C(F)(F)F	7.3	2.9	-0.1	0.1	9.9	4.9
Cc1ccc(C(=O)O)cc1NC(=S)NC(=O)c1ccc(-c2ccc(Cl)cc2)o1	-1.6	-4.9	-14.9	1.7	56.1*	21.6
CCc1nc2c(c(=O)c3ccccc3n2C)c(=O)n1CCc1ccc(OC)cc1	88.2*	7.0	0.4	0.1	0.0	0.1
Cc1ccc(-c2nc3c(c(=O)[nH]c(=O)n3Cc3ccccc3)n2C)o1	35.6	2.6	28.4	0.5	43.6	15.4
CSc1nc(C)c(CCO)c(=O)[nH]1	3.0	-1.7	-0.8	0.2	-28.6	13.1
O=C(CN1CCN(CCO)CC1)Nc1ccccc1	73.3*	-0.1	3.4	1.0	5.9	9.0
CCOc1cc(CN2CCN(c3cccc(C(F)(F)F)c3)CC2)ccc1O	28.2	-8.0	3.5	-0.2	0.5	/
COCCN(C(=O)Cc1cccs1)c1nnc(-c2cccnc2)s1	8.0	-2.6	-5.2	0.1	0.3	/
COc1cc2ncnc(NCCc3ccccc3)c2cc1OC	-1.1	2.7	5.5	-0.4	58.9*	-0.6
COc1ccc(-n2c(SCC(N)=O)nnc2-c2cccnc2)cc1	-10.5	-0.3	0.5	0.7	-1.5	16.4
Cc1cccc(CN2CCCC(C(=O)c3ccc4c5c(cccc35)CC4)C2)n1 (stereo not drawn)	-5.0	-1.2	0.9	1.2	153.6*	10.7
O=C(CN1CCOCC1)Nc1ncc(Br)cc1Br	-5.1	-1.0	-3.0	3.2*	-0.4	/
CCOC(=O)C1CCCN(Cc2ccccc2OCC)C1 (stereo not drawn)	19.4	3.7	-16.7	1.0	0.9	/
Cc1ccccc1NC(=O)CSC(N)=O	-12.9	2.3	-2.8	3.1*	0.1	/
Cc1[nH]nc2c1C(C(C)c1ccccc1)C(C#N)=C(N)O2 (stereo not drawn)	-11.5	-0.7	-5.9	1.1	3.3	20.2
CCOc1cc(CNc2ccccc2SC)ccc1O	18.2	5.9	-3.6	0.6	3.6	/
CCn1cc(S(=O)(=O)Nc2cc(F)ccc2C)cn1	92.5*	-3.0	1.4	-1.0	20.9	13.2
CNc1ccc([N+](=O)[O-])cc1-c1nc2ccccc2[nH]c1=O	72.7*	2.5	17.9	1.0	28.3	15.2
CC(C)c1ccc(NC(=O)C(c2ccc3c(c2)OCO3)N2CCCCC2)cc1 (stereo not drawn)	-3.0	-2.8	-1.9	-0.6	1.6	/
O=C(NN1CCOCC1)NC12CC3CC(CC(C3)C1)C2	5.0	7.5	3.3	2.1	12.2	15.9
CC1(C)CC(C(CC(=O)N2CCCC2)Cc2ccccc2)CCO1 (stereo not drawn)	8.2	4.1	3.5	0.6	15.9	5.2
SMILES	14-3-3 Bad PPI	p97 ATPase inh	eIF4E 4G PPI	PERK inhibitor	Hck Nef HTS	Biofilm kill mix
O=C(c1cccc(F)c1)N1CCN(S(=O)(=O)Cc2ccccc2)CC1	-3.7	-1.4	0.0	-0.5	5.9	15.4
CN1CCN(CC(=O)Nc2ccc(OCc3ccccc3)cc2)CC1	86.9*	-2.0	-6.3	0.3	8.5	/
O=C(c1ccc(Oc2ccccc2)cc1)C1CCCN(C(=O)c2cnccn2)C1 (stereo not drawn)	2.5	-3.2	1.5	-1.1	-0.5	13.7
Cc1cc2c(NC(=O)Nc3ccc(F)cc3)cccc2nn1	2.4	-2.4	1.9	3.4*	-15.1	13.7
COc1ccc(-c2nc(CC(=O)O)cs2)cc1	0.3	4.1	3.3	0.3	-18.2	/
C/C(=N\NC(=O)c1cccs1)C(C)(C)C	17.4	-0.6	11.0	0.3	1.7	-8.9
CCN(CC)CCNC(=O)CCCCn1c(=S)[nH]c2c([nH]c3ccc(OC)cc32)c1=O	-0.3	4.0	47.0*	0.6	1.4	/
CCCCCCCc1c(O)nc(SCC(=O)O)[nH]c1=O	3.6	10.7	4.5	1.1	-17.9	0.5
COC(=O)c1ccc(/C=N/NC(=O)C(=O)NCC2CCCO2)cc1 (stereo not drawn)	1.9	1.8	1.2	2.0	-17.8	16.4
CCCN1C(=O)/C(=C/c2c(N3CCNC(=O)C3CC(=O)OC)nc3c(C)cccn3c2=O)SC1=S (stereo not drawn)	-3.1	14.6*	-8.8	-0.9	-85.5	16.5
CCN(CC)S(=O)(=O)c1ccc(C)c(NS(=O)(=O)c2cc(/C=C/C(=O)O)cc(OC)c2OC)c1	-7.1	2.6	-0.2	-0.7	-7.3	12.7
CCOC(=O)C1CCCN(C(=O)c2cc3ccccc3oc2=O)C1 (stereo not drawn)	-13.6	1.6	-0.6	0.3	-9.4	9.0
CC(=O)c1ccc(NC(=O)CSc2ccsc2[N+](=O)[O-])cc1	15.2	3.0	32.3*	0.4	29.6	20.3
COc1cccc(NC(=O)C(NCC2CCCCC2)c2ccccc2)c1 (stereo not drawn)	83.5*[fluorescence artefact?]	-1.3	2.3	-0.5	1.2	/
COc1ccc(-c2nc(CC(=O)O)cs2)cc1OC	81.2*	3.0	-1.8	-0.3	2.0	/
O=C(CCC(=O)N1CCOCC1)Nc1nnc(C2CCCCC2)s1	8.1	1.7	5.7	0.0	-2.2	/
CCC(=O)/C=C1/Sc2ccccc2N1CC	10.0	0.2	-1.1	0.5	5.9	-5.7
COc1ccc(CCN(Cc2cc3ccc(C)cc3n3nnnc23)C(C)=O)cc1OC	-0.9	0.3	-0.2	0.2	0.3	13.9
Cc1cccc(Cc2nnc(CCC(=O)NCc3ccncc3C)o2)c1	11.7	-4.6	1.1	-0.6	17.7	18.7
COc1cc(C(c2nnnn2C2CCCC2)N2CCN(C)CC2)cc(OC)c1OC (stereo not drawn)	79.7*	-2.5	-2.4	-0.5	1.2	/
Cc1c(C(=O)N2CCCC2)sc(NC(=O)c2ccccc2)c1C#N	77.8*[fluorescence artefact?]	2.7	-0.2	0.6	1.3	13.7
Cc1oc(C(C)(C)C)cc1C(N)=O	-5.0	8.4	0.5	3.0*	-2.2	-18.3
Cc1nc(SCC(=O)O)c(C#N)c(C)c1CC(=O)c1ccccc1	-3.2	1.4	-3.8	0.0	12.4	4.6
Cn1cc(C(F)(F)F)nc1-c1ccc(OCC(O)CNCCOc2ccc(O)c(C(N)=O)c2)cc1 (stereo not drawn)	-0.1	/	-15.2	/	30.6	15.5
CCN(CC)c1ccc2c(C)c(CN3CCOCC3)c(=O)oc2c1	-7.7	-3.1	-7.0	-0.4	102.0*	/
O=C(Nc1cccc(C(F)(F)F)c1)c1cccnc1N1CCN(c2ccccc2)CC1	87.5*[fluorescence artefact?]	-0.2	3.0	0.4	-16.6	/

Screens: PubChem, several laboratories
